Assay results collected from several papers.
Lines come from different studies, so protocols differ.
Target: Hormonally up-regulated neu tumor-associated kinase (HUNK, Homo sapiens, UniProt P57058)
One construct used (P57058 1-714): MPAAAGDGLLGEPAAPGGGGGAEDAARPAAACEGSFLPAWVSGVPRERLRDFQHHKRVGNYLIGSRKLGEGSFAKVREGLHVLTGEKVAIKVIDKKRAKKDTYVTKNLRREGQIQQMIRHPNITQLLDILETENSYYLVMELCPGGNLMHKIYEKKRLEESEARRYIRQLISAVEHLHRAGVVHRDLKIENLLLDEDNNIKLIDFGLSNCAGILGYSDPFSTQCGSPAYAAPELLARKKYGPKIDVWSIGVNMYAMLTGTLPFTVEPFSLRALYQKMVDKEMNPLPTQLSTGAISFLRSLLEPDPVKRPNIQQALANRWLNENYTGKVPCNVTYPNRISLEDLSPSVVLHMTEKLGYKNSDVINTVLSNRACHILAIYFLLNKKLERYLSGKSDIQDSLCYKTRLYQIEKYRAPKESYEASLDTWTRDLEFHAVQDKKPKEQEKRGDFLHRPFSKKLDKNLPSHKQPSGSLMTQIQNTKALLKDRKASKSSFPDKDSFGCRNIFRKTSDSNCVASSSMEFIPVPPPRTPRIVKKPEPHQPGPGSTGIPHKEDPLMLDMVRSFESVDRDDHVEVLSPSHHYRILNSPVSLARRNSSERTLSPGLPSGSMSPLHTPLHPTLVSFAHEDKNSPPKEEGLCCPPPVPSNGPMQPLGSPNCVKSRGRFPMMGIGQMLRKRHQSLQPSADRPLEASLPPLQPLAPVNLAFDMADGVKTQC

COc1cnc(Nc2cccc(S(N)(=O)=O)c2)nc1N1CCN(c2ccccc2)CC1  remaining binding (binding; competition with immobilised ligand; 1 µM): 74%
Cc1cc(C)c(-n2ccn3nc(-c4cccnc4)cc23)cc1NC(=O)c1cc(C#N)cc(S(F)(F)(F)(F)F)c1  remaining binding (cell-free assay; competition with immobilised ligand; 0.1 µM): 83%
N[C@H]1CCN(c2nccc(-c3cnn4ncccc34)n2)C1  remaining binding (binding; 1 µM): 82%
O=C(c1ccc(Nc2nccc(-c3cc4ccccc4s3)n2)cc1)N1CCC(N2CCCC2)CC1  remaining binding (binding; competition with immobilised ligand; 1 µM): 100%
Cc1nc(N2CC[C@@H](O)C2)ncc1-c1cc(C(F)(F)F)cc2[nH]ncc12  remaining binding (binding; competition with immobilised ligand; 1 µM): 100%
CCN1CCN(Cc2ccc(C(=O)Nc3ccc(C)c(Oc4ccc5c(c4)CC(=O)N5)c3)cc2C(F)(F)F)CC1  remaining binding (binding; competition with immobilised ligand; 1 µM): 100%
CN(c1ccnc(CNc2nc(Nc3ccc4c(c3)CC(=O)N4)ncc2C(F)(F)F)n1)S(C)(=O)=O  remaining binding (cell-free assay; competition with immobilised ligand; 1 µM): 100%
COc1ccnn2ncc(-c3ccnc(N(C)C)n3)c12  remaining binding (binding; 1 µM): 100%
O=C(O)c1cc(-c2ccc(C3CCNCC3)cc2)c2ccc(-c3ccc(C(F)(F)F)cc3)cc2c1  remaining binding (cell-free assay; competition with immobilised ligand; 1 µM): 100%
FC(F)(F)Oc1cccc(-c2cnc3ccc(-c4ccncc4)nn23)c1  remaining binding (cell-free assay; competition with immobilised ligand; 5 µM): 96%
Cc1cnn2ncc(-c3ccnc(N(C)C)n3)c2c1  remaining binding (binding; 1 µM): 100%
CCCOc1ccc([C@@H]2[C@@H](C(=O)O)[C@H](c3ccc4c(c3)OCO4)CN2CC(=O)Nc2c(CC)cccc2CC)cc1  remaining binding (cell-free assay; competition with immobilised ligand; 1 µM): 70%
O=C(NCC1CCOCC1)c1n[nH]cc1NC(=O)c1c(F)cccc1F  remaining binding (binding; competition with immobilised ligand; 1 µM): 100%
COc1ncc2cc3ccccc3nc2c1C#N  remaining binding (cell-free assay; competition with immobilised ligand; 5 µM): 100%
F[C@@H]1CCN(c2nccc(-c3cnn4ncccc34)n2)C1  remaining binding (binding; 1 µM): 0%
CNC(=O)[C@@H]1CC[C@@H](n2c(-c3ccc4cnccc4c3)nc3ccc(C(=O)NCc4cccc(C(N)=O)c4)cc32)C1  remaining binding (binding; competition with immobilised ligand; 1 µM): 100%
C[C@@H]1CCN(c2nccc(-c3cnn4ncccc34)n2)C1  remaining binding (binding; 1 µM): 100%
O=C(NC[C@@H]1[C@H]2CN(C(=O)OCc3cc(C(F)(F)F)cc(C(F)(F)F)c3)C[C@@H]12)c1ccc2[nH]nnc2c1  remaining binding (cell-free assay; competition with immobilised ligand; 1 µM): 100%
O=C(NCCCN1CCOCC1)c1ccc(Nc2ncc(Cl)c(-c3ccc(Cl)s3)n2)cc1  remaining binding (binding; competition with immobilised ligand; 1 µM): 100%
CN(C)c1ncc(F)c(-c2cnn3ncccc23)n1  remaining binding (binding; 1 µM): 100%
NS(=O)(=O)c1cc(NC(=O)Cc2ccccc2)ccc1Oc1cccc(Cl)c1  remaining binding (cell-free assay; competition with immobilised ligand; 1 µM): 84%
O=C(NCCCN1CCOCC1)c1ccc(Nc2nccc(-c3cc4ccccc4s3)n2)cc1  remaining binding (binding; competition with immobilised ligand; 1 µM): 100%
